SENP7 block: SENP7 protease inhibition | recombinant SENP7, Z-RLRGG-aminoluciferin luminescence, 40 min | Q9BQF6 | 1.5% of 330,000 active | inhibition, % at 5 µM;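 active = inhibition above about 50% at the single test dose, limit read from the data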
Target sequence (Q9BQF6 706-1050 limits assumed): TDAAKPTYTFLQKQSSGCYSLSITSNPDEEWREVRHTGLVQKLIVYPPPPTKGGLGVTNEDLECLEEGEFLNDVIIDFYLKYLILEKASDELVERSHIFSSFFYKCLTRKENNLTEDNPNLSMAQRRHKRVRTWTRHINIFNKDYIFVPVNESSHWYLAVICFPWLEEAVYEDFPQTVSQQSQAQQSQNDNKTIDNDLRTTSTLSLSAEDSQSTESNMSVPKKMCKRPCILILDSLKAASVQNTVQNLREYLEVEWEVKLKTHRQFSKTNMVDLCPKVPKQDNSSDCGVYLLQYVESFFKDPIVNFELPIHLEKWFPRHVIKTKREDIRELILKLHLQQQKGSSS
SENP8 block-1: inhibitors of human SENP8 protease | inhibition, % at 20 µM | 0.64% of 360,000 active | recombinant SENP8, Nedd8 substrate fluorescence | Q96LD8; in the data active = inhibition mostly above about 40%, no sharp cut-off; inactive = mostly below about 27%
Target sequence (Q96LD8 whole entry, looked up): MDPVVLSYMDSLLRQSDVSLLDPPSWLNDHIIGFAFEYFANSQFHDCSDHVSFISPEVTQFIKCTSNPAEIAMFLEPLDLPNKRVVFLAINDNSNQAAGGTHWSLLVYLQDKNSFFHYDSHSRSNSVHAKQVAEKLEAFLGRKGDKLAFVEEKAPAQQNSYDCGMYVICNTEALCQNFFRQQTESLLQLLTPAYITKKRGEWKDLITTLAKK
SENP1 FRET inh: inhibitors of human SENP1 SUMO protease catalytic domain; Q9P0U3; recombinant SENP1 catalytic domain, CyPet-SUMO1-YPet FRET cleavage; inhibition, % at 10 µM; 0.21% of 360,000 active; AID 624204;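 active = inhibition at least 30% at 10 µM, raw YFP signal under a set limit, fluorescence ratio 0.5 to 1.5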
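Test system: human SENP1 catalytic domain; medium: Tris pH 8 buffer plus EDTA, NaCl, BME, BSA, NP40, catalase; incubation: 50 min reaction at room temperature; technique: FRET, CFP and YFP emission; controls: no-enzyme low control and enzyme-plus-DMSO high control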
SENP6 block: SENP6 protease inhibition. Q9GZR1. Recombinant SENP6 catalytic domain, aminoluciferin luminescence. inhibition, % at 10 µM. 1.8% of 330,000 active. AID 2599;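 active = inhibition above about 50% at the single tested dose, limit read from the data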
SENP8 block-2: blocks the human protease SENP8 | Q96LD8 | purified SENP8, Z-RLRGG-aminoluciferin cleavage, luminescence | inhibition, % at 10 µM | 1.2% of 330,000 active; in the data active = inhibition above about 50%
SENP8 confirm: human SENP8 inhibition, confirmed | shares compounds with SENP7 block | Recombinant SENP8, Z-RLRGG-aminoluciferin luminescence, 60 min | inhibition, % at 12.5 µM | 40% of 6,200 active | AID 488912;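 active = mean inhibition across replicates above about 50%, limit read from the data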
SENP6 conf: confirmation of human SENP6 protease inhibitors | shares compounds with SENP7 block | recombinant SENP6, Z-RLRGG-aminoluciferin luminescence | inhibition, % at 12.5 µM | 58% of 6,200 active
SENP7 conf: human SENP7 inhibition, confirmed; inhibition, % at 12.5 µM; recombinant SENP7, Z-RLRGG-aminoluciferin luminescence, 40 min; 69% of 6,200 active; AID 488917; shares compounds with SENP7 block
Casp3 select: selectivity test for SENP inhibitors: human caspase-3 inhibition; shares compounds with SENP7 block; purified caspase-3, Z-DEVD-aminoluciferin luminescence, 60 min; inhibition, % at 12.5 µM; 60% of 6,200 active; AID 488918;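 active = mean inhibition above about 50%, limit read from the data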
Luc interf: interferes with luciferase luminescence in SENP counter-screen | shares compounds with SENP7 block | Pre-incubated SENP8/Z-RLRGG-aminoluciferin, luciferase luminescence interference | inhibition, % at 12.5 µM | 39% of 6,200 active | AID 488919;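 active = mean inhibition above about 50% when retested at one dose, limit read from the data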
Hits are given with their value; . = inactive; / = no result shown. Hits are enriched below; roughly 2.5% of the tested compounds scored in any of these assays.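 The calls were made as follows, unless noted: active = mean inhibition above about 50% in the one-dose retest (limit read from the data); inactive = the rest.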

SMILES	SENP7 block	SENP8 block-1	SENP1 FRET inh	SENP6 block	SENP8 block-2	SENP8 confirm	SENP6 conf	SENP7 conf	Casp3 select	Luc interf
COc1ccc(-c2cn(CCC(=O)O)c(C)n2)cc1	.	.	.	85	81	.	85	94	.	.
O=C1CNCc2[nH]c3ccccc3c2N1c1ccccc1	.	.	.	.	.	/	/	/	/	/
O=C(COC(=O)COc1ccccc1)Nc1ncc([N+](=O)[O-])s1	76.1	.	.	90.6	88.0	90.4	89.3	98.9	91.7	90.1
Cc1cc(/C=C2\SC(=S)N(C)C2=O)c(C)n1-c1ccc(O)cc1	.	.	.	79	58	.	84	92	/	.
CC(C)=C(NC(=O)c1ccccc1Br)C(=O)NCCc1nc2ccccc2[nH]1	.	.	.	.	.	/	/	/	/	/
CCOC(=O)CSc1nc2ccc(C)cc2cc1C#N	.	.	.	.	.	/	/	/	/	/
NC(=O)c1ccsc1NC(=O)c1ccc2c(c1)CCCC2	99	.	.	96	96	97	97	101	96	67
O=c1cc(CSc2nnc(Nc3ccccc3)s2)nc2sccn12	.	.	.	.	.	/	/	/	/	/
Cc1cc(OC(=O)c2ccc(S(=O)(=O)N(C)C)cc2)c([N+](=O)[O-])c(=O)[nH]1	.	.	.	.	.	/	/	/	/	/
Fc1ccc2nc(Nc3nc4cc5c(cc4s3)OCO5)sc2c1	.	.	.	.	.	/	/	/	/	/
Cc1cccc(/N=C/c2c(O)[nH]c3ccccc23)n1	.	.	.	88	75	.	73	94	72	.
O=C(Nc1nc2ccccc2c2nc3ccccc3n12)c1ccc(F)cc1	.	/	/	.	.	/	/	/	/	/
Cc1cnc(NC(=O)c2ccc3c(c2)OCCO3)s1	92	.	.	91	84	.	84	97	79	.
Nc1nccc(/C=C/c2c(Cl)cccc2Cl)n1	.	.	.	.	.	/	/	/	/	/
Cc1ccc(CNC(=O)c2ccc(N3CCC4(CC3)CC(c3ccccc3)=NO4)c(NC(=O)c3ccc(Cl)c([N+](=O)[O-])c3)c2)cc1	.	.	.	.	.	/	/	/	/	/
C/C(=N\OCc1ccc(C#N)cc1)c1ccccc1	80	.	.	89	79	82	86	97	77	68
O=C(C1CC(c2ccc(F)cc2)=NO1)N1CCc2ccccc2C1 (centres undefined)	.	.	.	.	.	/	/	/	/	/
O=C(Nc1ccccc1)N1CC=C(c2ccc(F)cc2)CC1	.	.	.	52	.	.	.	59	.	.
Cc1cc(C)cc(NC(=O)CCn2cnc3cc(C)c(C)cc32)c1	.	.	.	.	.	/	/	/	/	/
O=C1C(=Cc2cccs2)Oc2ccccc21	/	.	.	/	/	/	/	/	/	/
Cc1ccc2c(c1)-c1cc(C)ccc1C2=O	/	.	.	/	/	/	/	/	/	/
O=C(Nc1ccccc1N1CCOCC1)c1cc2ccccc2o1	.	.	.	.	.	/	/	/	/	/
COc1cccc(OCc2ccc(Cl)cc2)c1C#N	97	.	.	91	93	84	96	100	88	.
O=[N+]([O-])c1ccc(C[n+]2cccc3ccccc32)cc1	.	.	.	.	.	/	/	/	/	/
Cc1c(C(=O)N2c3ccccc3CC2C)oc2ccccc12 (centres undefined)	62	.	.	80	68	78	77	90	51	.
SMILES	SENP7 block	SENP8 block-1	SENP1 FRET inh	SENP6 block	SENP8 block-2	SENP8 confirm	SENP6 conf	SENP7 conf	Casp3 select	Luc interf
O=C(CSc1ncccc1-c1nc2ccccc2[nH]1)NCc1ccco1	.	.	.	.	.	/	/	/	/	/
Cc1ccc(O)c(N/C=C/C(=O)c2ccc(F)cc2)c1	68	.	.	82	80	61	80	95	67	.
Cc1cccc(-c2nc3cc([N+](=O)[O-])ccc3o2)c1	82	.	.	.	.	.	.	72	75	.
COCCN(CC(=O)Nc1cccc(C)c1C)C(=O)c1oc2c(Cl)cccc2c1C	.	.	.	.	.	/	/	/	/	/
Nc1ccc2oc(C3CCCCC3)nc2c1	.	.	.	.	.	/	/	/	/	/
Cc1oc2ccc(OCc3ccc(F)cc3)cc2c1C(=O)O	.	.	.	55	.	.	.	73	62	61
COCCNC(=O)C(NC(=O)C1CCC(C)CC1)C(C)C (centres undefined)	.	.	.	.	.	/	/	/	/	/
NC(=O)c1c(NC(=O)c2ccc(F)cc2)sc2c1CCC2	.	.	.	.	.	/	/	/	/	/
COc1ccc(S(=O)(=O)N2CCN(C(=O)N3CCOCC3)C2C)cc1 (centres undefined)	.	.	.	.	.	/	/	/	/	/
Cc1nc2ccc(NC(=O)c3cc(Cl)ccn3)cc2s1	68	.	.	74	60	.	.	59	.	.
COc1ccccc1-c1nc(-c2ccccn2)no1	99	.	.	96	93	.	99	102	99	97
CCN(C[C@H]1N[C@@](C)(C(=O)OC)[C@H]2C(=O)N(Cc3ccccc3)C(=O)[C@@H]12)C(=O)Nc1ccc(F)cc1	.	.	.	.	.	/	/	/	/	/
O=C1CC(c2ccccc2)Oc2cc(O)ccc21 (centres undefined)	.	.	.	.	.	/	/	/	/	/
COc1ccc(NC(=O)CSc2ncn(-c3ccccc3)n2)cc1Cl	.	.	.	93	.	.	.	.	.	.
Cc1cc2nc(-c3cccnc3SCC(=O)NCc3ccco3)[nH]c2cc1C	88	.	.	84	74	91	90	98	90	86
CSc1nc2ccc(NC(=O)c3ccccn3)cc2s1	93	.	.	78	90	52	86	98	93	.
Cc1[nH]n(C(N)=S)c(=O)c1N=Nc1ccc(Br)cc1	82	.	.	93	92	.	.	.	.	.
CCn1c(CC(=O)Nc2ccccc2Cl)nnc1SCC(=O)NC1CCCC1	.	.	.	.	.	/	/	/	/	/
CS(=O)(=O)N1N=C(c2cccs2)CC1c1ccccc1 (centres undefined)	.	.	.	.	.	/	/	/	/	/
O=C(CCCCCNC(=O)N1CCn2c1nc1ccccc12)NCc1ccc(F)cc1	.	.	.	.	.	/	/	/	/	/
O=C(CC1Nc2cccc3cccc(c23)NC1=O)Nc1ccccc1 (centres undefined)	53	.	.	87	.	.	.	.	.	.
N#CC1=C(N)Oc2c(ccc3ccccc23)C1c1ccsc1 (centres undefined)	.	.	.	62	.	.	.	.	.	.
COCCCNC(=O)COC(=O)c1ccc(-c2nc3ccccc3s2)s1	86	.	.	86	82	61	66	91	78	59

Bioassay records: PubChem BioAssay, Sanford-Burnham Center for Chemical Genomics
